Most compounds without a hit are left out; they make up all but 0.77% or so of the library.
mIAP activ – activators of mouse IAP, primary screen, biochemical, luminescence, uHTS; intestinal alkaline phosphatase [Mus musculus]; muIAP, CDP-Star luminescence, 30 min; stronger effect = higher value; 1 = vehicle-only enzyme signal, 0 = enzyme-free wells; activation factor at 10 µM; 330,000 tested, 0.24% active; AID 2805, 2010;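 active = activation factor of at least 2 at 20 µM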
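also added = chemiluminescent substrate CDP-Star | test system = mouse IAP enzyme | signal = chemiluminescence readout | compound = DMSO-dissolved test compounds | incubation = 30 min at room temperature | benchmarks = DMSO wells, no-enzyme wells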
hIAP inh – human IAP inhibitors, primary screen, biochemical, luminescence, uHTS; Intestinal-type alkaline phosphatase (Homo sapiens), P09923; purified IAP, CDP-Star luminescence, 30 min; 330,000 tested, 0.12% active; inhibition, % at 10 µM;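 active = inhibition reaching a set limit with compound at 10 µM in the primary screen, cut at about 35% in these data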;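 also: plate controls were DMSO wells with enzyme for no effect and no-enzyme buffer wells for full effect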
Target sequence (P09923 whole entry, looked up): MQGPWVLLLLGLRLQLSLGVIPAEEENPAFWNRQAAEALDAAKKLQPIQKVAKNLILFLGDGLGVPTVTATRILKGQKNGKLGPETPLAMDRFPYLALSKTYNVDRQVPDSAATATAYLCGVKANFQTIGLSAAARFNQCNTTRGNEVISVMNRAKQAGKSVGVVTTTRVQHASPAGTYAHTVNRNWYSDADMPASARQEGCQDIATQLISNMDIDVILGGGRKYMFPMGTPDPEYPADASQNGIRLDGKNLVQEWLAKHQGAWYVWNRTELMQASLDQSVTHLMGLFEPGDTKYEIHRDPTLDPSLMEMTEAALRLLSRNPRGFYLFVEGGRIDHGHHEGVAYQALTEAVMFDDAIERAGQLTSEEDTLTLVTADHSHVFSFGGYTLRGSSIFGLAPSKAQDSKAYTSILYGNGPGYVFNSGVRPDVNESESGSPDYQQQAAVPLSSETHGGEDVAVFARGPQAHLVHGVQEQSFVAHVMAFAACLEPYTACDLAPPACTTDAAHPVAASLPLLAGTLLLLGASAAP
hIAP activ – human IAP activators, primary screen, biochemical, luminescence, uHTS; Intestinal-type alkaline phosphatase (Homo sapiens), P09923; purified human IAP, CDP-Star luminescence, 30 min; stronger effect = higher value; 1 = vehicle-only enzyme, 0 = enzyme-free background; activation factor at 10 µM; 330,000 tested, 0.16% active;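 active = activation factor of the enzyme at least 2-fold when tested at 20 µM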
bIAP activator – bovine intestinal alkaline phosphatase activators, primary screen, biochemical, bovine IAP, CDP-star luminescence; AID 1016, 2008; purified bovine IAP, 30 min; stronger effect = higher value; fold of DMSO-control signal, blank-subtracted; activation factor at 20 µM; alkaline phosphatase, intestinal [Bos taurus]; 200,000 tested, 0.17% active;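 active = activation factor of 2 or more at 20 µM, a signal rise over negative controls twice the positive control's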
mIAP inh – inhibitors of mouse IAP, primary screen, biochemical, luminescence, uHTS; purified mouse IAP, CDP-Star luminescence, 30 min; 330,000 tested, 0.2% active; inhibition, % at 10 µM;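 active = inhibition of at least 40% at 10 µM in the primary screen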;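 also: plate controls were DMSO with enzyme for no effect and no enzyme wells for full effect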
bIAP inhibitor – bovine intestinal alkaline phosphatase inhibitors, primary screen, selectivity assay for TNAP inhibitor project, biochemical, bovine IAP, CDP-star luminescence. alkaline phosphatase, intestinal [Bos taurus]. purified bovine IAP, 30 min. inhibition, % at 20 µM. 190,000 tested, under 10 active. AID 1019, 2008;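 active = over 50% inhibition of intestinal alkaline phosphatase at 20 µM in the single-dose screen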
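Assay system – bovine IAP enzyme · Quantity – bovine IAP at 1/65,000,000 final dilution · Detection – CDP-star luminescence signal · Times – 30 min reaction at room temperature · Also added – CDP-star substrate at 30 µM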
* marks the source's active call; other numbers are inactive results; · = not tested or not shown.

SMILES | mIAP activ | hIAP inh | hIAP activ | bIAP activator | mIAP inh | bIAP inhibitor
Cc1ccc(C(=O)NCc2cccnc2)cc1S(=O)(=O)Nc1ccccc1 | 0.968 | -18.3 | 1.18 | 1.1 | 3.2 | -10.4
Cc1noc(C)c1NC(=O)N(C)C[C@H]1Oc2ccc(NC(=O)Nc3ccc(C(F)(F)F)cc3)cc2C(=O)N([C@H](C)CO)C[C@@H]1C | 2.55* | -10.3 | 1.1 | · | -154.7 | ·
CC(=O)N1CCN(C(=O)c2cc(S(=O)(=O)N3CCN(c4ccccc4)CC3)ccc2Cl)CC1 | 0.997 | 10.5 | 0.895 | · | 0.3 | ·
CC(Cc1cccs1)NC(=S)Nc1ccc(Cl)c(Cl)c1 (centres undefined) | 2.04* | 0.0 | 1 | 1.2 | -103.8 | -18.5
S=C(Nc1ccc(Cl)c(Cl)c1)NC1CCCCC1 | 3.2* | 0.5 | 0.995 | 0.9 | -220.1 | 11.3
O=C1/C(=C/c2ccc(F)cc2)SC(=S)N1N1CCOCC1 | 0.958 | 12.4 | 0.876 | · | 4.2 | ·
O=C(Nc1ccc(F)c(Cl)c1)Nc1ccc(Cl)cn1 | 1.05 | 0.8 | 0.992 | 1.1 | -4.9 | -8.0
CCCC(=O)OCCNc1cc(SCc2ccco2)c2nonc2c1[N+](=O)[O-] | 0.511 | 7.2 | 0.928 | 0.7 | 48.9* | 30.5
Cc1cccc(NS(=O)(=O)c2cnc[nH]2)c1 | 0.941 | -23.0 | 1.23 | 2* | 5.9 | -95.8
COc1ccc(C(=O)OCC(=O)Nc2ccc3c(c2)OCO3)cc1S(=O)(=O)N1CCOCC1 | 0.992 | 10.9 | 0.891 | · | 0.8 | ·
Cc1cc(C)nc(N2CCCC(C(=O)Nc3nc4ccc(S(C)(=O)=O)cc4s3)C2)n1 (centres undefined) | 0.961 | 6.6 | 0.934 | 5.3* | 3.9 | -430.5
C[C@@H]1CN([C@@H](C)CO)C(=O)Cc2cc(NC(=O)Nc3ccc(C(F)(F)F)cc3)ccc2O[C@@H]1CN(C)S(=O)(=O)c1ccc(Cl)cc1 | 1.41 | -16.6 | 1.17 | · | -41.2 | ·
O=C1/C(=C\c2cccc(O)c2)SC(=S)N1Cc1ccccc1 | 0.793 | -11.0 | 1.11 | · | 20.7 | ·
O=C(Nc1cccc(O)c1)c1cc(-c2ccccc2Cl)on1 | 1.03 | -20.2 | 1.2 | · | -3.3 | ·
Cc1ccc2nc(NCc3ccccc3)[nH]c2c1 | · | · | · | 2.8* | · | -176.8
Cc1ccc(NC(=O)Nc2ccc3c(c2)N(C)C(=O)CS3)cc1C | 3.09* | -28.1 | 1.28 | 1 | -208.9 | -4.8
O=C(CN1C(=O)c2ccccc2S1(=O)=O)c1ccc(F)c(F)c1 | 0.977 | 2.4 | 0.976 | · | 2.3 | ·
CCn1cc(CN2CCN(CCC(C)C)C(CCO)C2)c2ccccc21 (centres undefined) | 0.923 | -16.5 | 1.17 | · | 7.7 | ·
NC1=NC2(CCN(Cc3ccccc3)CC2)n2c(nc3ccccc32)N1 | 0.905 | -5.2 | 1.05 | 3.5* | 9.5 | -254.6
Fc1ccc(N2CCN(Cc3c[nH]c4ccccc34)CC2)cc1 | 1.01 | 38.4* | 0.616 | · | -1.3 | ·
CC(=O)OCCCNc1cc(SCc2ccco2)c2nonc2c1[N+](=O)[O-] | 0.501 | -3.9 | 1.04 | 0.9 | 49.9* | 14.9
C[C@H](CO)N1C[C@H](C)[C@H](CN(C)S(=O)(=O)c2cn(C)cn2)Oc2ccc(NC(=O)Nc3ccc(C(F)(F)F)cc3)cc2CC1=O | 2.69* | -8.3 | 1.08 | · | -168.9 | ·
CC(=O)N1CCOc2ccc(S(=O)(=O)N3C(C)CCCC3C)cc21 (centres undefined) | 0.912 | 12.3 | 0.877 | · | 8.8 | ·
O=C(/C=C/c1cc(Br)ccc1O)c1ccco1 | 0.967 | 8.9 | 0.911 | · | 3.3 | ·
CCCSc1cc(NCCOC(=O)CCC)c([N+](=O)[O-])c2nonc12 | 0.827 | 9.3 | 0.907 | 0.4 | 17.3 | ·
SMILES | mIAP activ | hIAP inh | hIAP activ | bIAP activator | mIAP inh | bIAP inhibitor
Cc1c(C)n(Cc2ccccc2)c2ccc(C(=O)OCCCN(C)C)cc12 | 1.09 | 2.9 | 0.971 | 2.2* | -8.6 | -120.3
Cc1cccc(NC(=O)Nc2ccc3c(c2)CCC3)c1 | 2.88* | -5.3 | 1.05 | · | -188.2 | ·
Cc1ccc2oc(C(=O)Nc3nnc(C)s3)c(C)c2c1 | 1.04 | 4.7 | 0.953 | 1 | -4.3 | 4.9
Cc1ccc(C(=O)N/C(=C/c2ccc(Cl)cc2)C(=O)Nc2cccc(C(=O)O)c2)cc1 | 1.07 | 21.1 | 0.789 | 2.2* | -7.5 | -118.9
CCOc1cc(/C=C2\NC(=S)N(c3c(C)n(C)n(-c4ccccc4)c3=O)C2=O)ccc1O | 0.579 | 32.9 | 0.671 | 0.9 | 42.1* | 8.9
CCC(NC(=O)Nc1cc(OC)c(OC)c(OC)c1)(C(F)(F)F)C(F)(F)F | 2.1* | 6.5 | 0.935 | 1.1 | -110.1 | -12.1
CCC(=O)Nc1cccc(-c2nnc(-c3cccc(NC(=O)CC)c3)o2)c1 | 0.561 | 4.9 | 0.951 | 1 | 43.9* | 4.8
NS(=O)(=O)c1ccc2c(c1)C1C=CCC1C(C1CC=CCC1)N2 (centres undefined) | 0.436 | -3.1 | 1.03 | 0.8 | 56.4* | 21.4
C[C@@H](NC(=O)c1cc2c([nH]c3ccccc32)c(-c2ccccc2)n1)C(=O)O | 0.969 | 5.4 | 0.946 | · | 3.1 | ·
COc1ccc(OC)c(C2CC(=O)N3CN(c4ccccc4)CSC3=C2C#N)c1 (centres undefined) | 0.633 | 1.5 | 0.985 | 0.9 | 36.7 | 5.4
Cc1cc(NC(=O)c2ccc(N3C(=O)CCC3=O)cc2)no1 | 1.01 | -0.4 | 1 | 0.9 | -1.4 | 7.9
O=S(=O)(Nc1ccc(N2CCCCC2)cc1)c1ccc(F)c(F)c1 | 1 | 0.2 | 0.998 | 0.8 | -0.2 | 15.7
CC[C@H](C)Cc1cn([C@@H](CCCCNC(=O)OC(C)(C)C)C(=O)NCCCCCCCCCCC(=O)N2CCN(C(=O)OC(C)(C)C)CC2)nn1 | 2.19* | 3.3 | 0.967 | · | -118.6 | ·
C[C@H](CO)N1C[C@H](C)[C@@H](CN(C)C(=O)Nc2ccc(C(F)(F)F)cc2)Oc2ccc(NC(=O)NC3CCCCC3)cc2C1=O | 3.12* | -23.8 | 1.24 | · | -211.5 | ·
CC(C)n1cc(CN2CCCC(CNS(=O)(=O)c3cccc4cccnc34)C2)cn1 (centres undefined) | 1.04 | -5.7 | 1.06 | · | -4.5 | ·
NC(=NCc1ccco1)NC(=O)c1ccc(Cl)cc1 | 1.03 | 8.8 | 0.912 | · | -3.4 | ·
CCN(C[C@H]1N[C@@](C)(C(=O)OC)[C@H]2C(=O)N(C)C(=O)[C@@H]12)C(=O)c1ccc(C(C)(C)C)cc1 | 1.07 | -6.9 | 1.07 | · | -7.1 | ·
S=C(NCc1ccccc1)NCc1ccc(CNC(=S)NCc2ccccc2)cc1 | 3.22* | -44.2 | 1.44 | 0.6 | -221.8 | 38.5
Cc1ccc(CNC(=O)Nc2ccc3c(c2)N(C)C(=O)CS3)cc1 | 2.07* | 8.6 | 0.914 | 0.8 | -107.2 | 16.9
CN(c1ccc(OC(=O)CN2C(=O)NC3(CCCC3)C2=O)cc1)S(=O)(=O)c1ccccc1 | 0.94 | 12.3 | 0.877 | · | 6.0 | ·
CCOP(=O)(OCC)C(NC(=O)Nc1ccc(Cl)c(Cl)c1)c1ccccc1 (centres undefined) | 5.02* | 4.0 | 0.96 | 0.9 | -402.3 | 6.4
Cc1ccc(S(=O)(=O)N2CCC(C(=O)OCC(=O)N3CCC(C)CC3)CC2)cc1C | 0.939 | -10.6 | 1.11 | · | 6.1 | ·
CCOc1ccccc1O[C@H](c1ccccc1)[C@H]1CNCCO1 | 1.14 | 0.3 | 0.997 | · | -14.4 | ·

Source: PubChem BioAssay
